*1 amine or outer side, *2 acyl side, *3 side chain or, on linkers, in order; H or OH if unused. Where a SMILES comes first, the peptide text is derived from it. [ ]: non-standard residue; d: D form. The star is where a group is joined. ξ: configuration not given here. Met(O2) = CS(=O)(=O)CC[C@H](N)C(=O)O; Sta = CC(C)C[C@H](N)[C@@H](O)CC(=O)O; X1 = O=C(C(N[*:1])c1cccs1)[*:2]; ξGly(cPent) = NC(C(=O)O)C1CCCC1; Cha = N[C@@H](CC1CCCCC1)C(=O)O; Isovaleryl = CC(C)CC(=O)*; ξChg = NC(C(=O)O)C1CCCCC1; ξPhg = NC(C(=O)O)c1ccccc1; Nle = CCCC[C@H](N)C(=O)O; Boc = CC(C)(C)OC(=O)*; Bn = c1ccc(C*)cc1; X2 = c1cncc(C*)c1

We go through 19 compounds from ChEMBL document CHEMBL1123569 (J Med Chem, 1987).

For the experiment, the target named is T1, Renin (Homo sapiens, UniProt P00797).
T1 sequence (P00797 whole entry): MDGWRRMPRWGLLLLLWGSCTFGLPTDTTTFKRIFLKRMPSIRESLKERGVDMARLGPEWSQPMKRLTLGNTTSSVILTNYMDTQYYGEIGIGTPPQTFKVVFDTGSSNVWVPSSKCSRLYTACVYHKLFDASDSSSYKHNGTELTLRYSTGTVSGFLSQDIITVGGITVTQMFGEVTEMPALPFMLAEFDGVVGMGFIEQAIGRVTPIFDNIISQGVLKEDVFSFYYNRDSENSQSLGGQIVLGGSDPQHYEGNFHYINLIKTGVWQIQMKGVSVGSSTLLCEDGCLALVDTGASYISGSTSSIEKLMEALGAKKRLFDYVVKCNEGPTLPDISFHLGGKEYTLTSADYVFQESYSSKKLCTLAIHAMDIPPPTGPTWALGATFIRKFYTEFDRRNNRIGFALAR
The experiment in a line: Inhibition of human plasma renin. The experiment is classed as cell-free. Summed up:
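Enriched human plasma renin preparation, substrate its own endogenous angiotensinogen (about 2×10^-6 M). Inhibitor added over a range of increasing concentrations. Angiotensin I released was quantified by RIA. With substrate held constant across the series, IC50 is treated as linearly proportional to Ki.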
By IC50 is commonly meant the concentration at which inhibition is half-maximal. Low values mean higher potency, high ones lower potency. `COC(=O)C[C@H](O)[C@H](CC(C)C)NC(=O)[C@H](C)NC(=O)C[C@H](O)[C@H](CC(C)C)NC(=O)C(NC(=O)[C@H](Cc1ccccc1)NC(=O)OC(C)(C)C)c1cccs1` (some centres undefined) (Boc-F[X1][Sta]A[Sta]-OMe): 251 nM corresponded to half-maximal inhibition (IC50).

With `COC(=O)C[C@H](O)[C@H](CC(C)C)NC(=O)[C@H](C)NC(=O)C[C@H](O)[C@H](CC(C)C)NC(=O)[C@H](CCS(C)(=O)=O)NC(=O)[C@H](Cc1ccccc1)NC(=O)OC(C)(C)C` (Boc-F[Met(O2)][Sta]A[Sta]-OMe), the IC50 is 10000 nM.

Compound `CCOC[C@H](NC(=O)[C@H](Cc1ccccc1)NC(=O)OC(C)(C)C)C(=O)N[C@@H](CC(C)C)[C@@H](O)CC(=O)N[C@@H](C)C(=O)N[C@@H](CC(C)C)[C@@H](O)CC(=O)OC` (Boc-FS(Et)[Sta]A[Sta]-OMe) showed an IC50 of 112 nM.

In turn, `COC(=O)C[C@H](O)[C@H](CC(C)C)NC(=O)[C@H](C)NC(=O)C[C@H](O)[C@H](CC(C)C)NC(=O)[C@H](Cc1c[nH]c2ccccc12)NC(=O)[C@H](Cc1ccccc1)NC(=O)OC(C)(C)C` (Boc-FW[Sta]A[Sta]-OMe) showed an IC50 of 120 nM.

With `COC(=O)C[C@H](O)[C@H](CC(C)C)NC(=O)[C@H](C)NC(=O)C[C@H](O)[C@H](CC(C)C)NC(=O)C(NC(=O)[C@H](Cc1ccccc1)NC(=O)OC(C)(C)C)C1CCCC1` (some centres undefined) (Boc-F[ξGly(cPent)][Sta]A[Sta]-OMe), the concentration for half-maximal inhibition (IC50) was 37.2 nM.

`COC(=O)C[C@H](O)[C@H](CC(C)C)NC(=O)[C@H](C)NC(=O)C[C@H](O)[C@H](CC(C)C)NC(=O)[C@H](COCc1cccnc1)NC(=O)[C@H](Cc1ccccc1)NC(=O)OC(C)(C)C` (Boc-FS(X2)[Sta]A[Sta]-OMe): the IC50 is 316 nM.

Consider `COC(=O)C[C@H](O)[C@H](CC(C)C)NC(=O)[C@H](C)NC(=O)C[C@H](O)[C@H](CC(C)C)NC(=O)[C@H](COCc1ccccc1)NC(=O)[C@H](Cc1ccccc1)NC(=O)OC(C)(C)C` (Boc-FS(Bn)[Sta]A[Sta]-OMe), for which the IC50 was 174 nM.

`CCCC[C@H](NC(=O)[C@H](Cc1ccccc1)NC(=O)OC(C)(C)C)C(=O)N[C@@H](CC(C)C)[C@@H](O)CC(=O)N[C@@H](C)C(=O)N[C@@H](CC(C)C)[C@@H](O)CC(=O)O` (Boc-F[Nle][Sta]A[Sta]-OH): the IC50 was 30.2 nM.

As for `COC(=O)C[C@H](O)[C@H](CC(C)C)NC(=O)[C@H](C)NC(=O)C[C@H](O)[C@H](CC(C)C)NC(=O)[C@H](CC(N)=O)NC(=O)[C@H](Cc1ccccc1)NC(=O)OC(C)(C)C` (Boc-FN[Sta]A[Sta]-OMe), the IC50 is 1200 nM.

For `COC(=O)C[C@H](O)[C@H](CC(C)C)NC(=O)[C@H](C)NC(=O)C[C@H](O)[C@H](CC(C)C)NC(=O)[C@H](CO)NC(=O)[C@H](Cc1ccccc1)NC(=O)OC(C)(C)C` (Boc-FS[Sta]A[Sta]-OMe), the IC50 is 437 nM.

For the compound `COC(=O)C[C@H](O)[C@H](CC(C)C)NC(=O)[C@H](C)NC(=O)C[C@H](O)[C@H](CC(C)C)NC(=O)[C@H](CCSC)NC(=O)[C@H](Cc1ccccc1)NC(=O)OC(C)(C)C` (Boc-FM[Sta]A[Sta]-OMe), inhibition was half-maximal at 316 nM (IC50).

`COC(=O)C[C@H](O)[C@H](CC(C)C)NC(=O)[C@H](C)NC(=O)C[C@H](O)[C@H](CC(C)C)NC(=O)C(NC(=O)[C@H](Cc1ccccc1)NC(=O)OC(C)(C)C)c1ccccc1` (some centres undefined) (Boc-F[ξPhg][Sta]A[Sta]-OMe) gave a 50% inhibitory concentration (IC50) of 93.3 nM.

Compound `CCCC[C@H](NC(=O)[C@H](Cc1ccccc1)NC(=O)OC(C)(C)C)C(=O)N[C@@H](CC(C)C)[C@@H](O)CC(=O)N[C@@H](C)C(=O)N[C@@H](CC(C)C)[C@@H](O)CC(=O)OC` (Boc-F[Nle][Sta]A[Sta]-OMe) showed an IC50 of 120 nM.

In turn, `COC(=O)C[C@H](O)[C@H](CC(C)C)NC(=O)[C@H](C)NC(=O)C[C@H](O)[C@H](CC(C)C)NC(=O)[C@H](CCC(N)=O)NC(=O)[C@H](Cc1ccccc1)NC(=O)OC(C)(C)C` (Boc-FQ[Sta]A[Sta]-OMe) gave an IC50 of 316 nM.

In turn, `COC(=O)C[C@H](O)[C@H](CC(C)C)NC(=O)[C@H](C)NC(=O)C[C@H](O)[C@H](CC(C)C)NC(=O)C(NC(=O)[C@H](Cc1ccccc1)NC(=O)OC(C)(C)C)C1CCCCC1` (some centres undefined) (Boc-F[ξChg][Sta]A[Sta]-OMe) gave an IC50 of 151 nM.

As to `COC(=O)C[C@H](O)[C@H](CC(C)C)NC(=O)[C@H](C)NC(=O)C[C@H](O)[C@H](CC(C)C)NC(=O)[C@H](CC1CCCCC1)NC(=O)[C@H](Cc1ccccc1)NC(=O)OC(C)(C)C` (Boc-F[Cha][Sta]A[Sta]-OMe), the IC50 is 490 nM.

Compound `COC(=O)C[C@H](O)[C@H](CC(C)C)NC(=O)[C@H](C)NC(=O)C[C@H](O)[C@H](CC(C)C)NC(=O)[C@H](Cc1ccccc1)NC(=O)[C@H](Cc1ccccc1)NC(C)=O` (Ac-FF[Sta]A[Sta]-OMe) showed an IC50 of 1410 nM.

In turn, `COC(=O)C[C@H](O)[C@H](CC(C)C)NC(=O)[C@H](C)NC(=O)C[C@H](O)[C@H](CC(C)C)NC(=O)[C@H](Cc1ccccc1)NC(=O)[C@H](Cc1ccccc1)NC(=O)CC(C)C` (Isovaleryl-FF[Sta]A[Sta]-OMe) gave an IC50 of 316 nM.

In the case of `COC(=O)C[C@H](O)[C@H](CC(C)C)NC(=O)[C@H](C)NC(=O)C[C@H](O)[C@H](CC(C)C)NC(=O)[C@H](Cc1ccc(OCc2ccccc2)cc1)NC(=O)[C@H](Cc1ccccc1)NC(=O)OC(C)(C)C` (Boc-FY(Bn)[Sta]A[Sta]-OMe), the IC50 is 1410 nM.
